Here are results for 19 compounds from ChEMBL document CHEMBL1139993, “Synthesis of sialic acid derivatives as ligands for the myelin-associated glycoprotein (MAG)” (Bioorg Med Chem, 2007).

The target in the first assay is T1, Myelin-associated glycoprotein (Homo sapiens) (UniProt P20916).
T1 sequence (whole entry): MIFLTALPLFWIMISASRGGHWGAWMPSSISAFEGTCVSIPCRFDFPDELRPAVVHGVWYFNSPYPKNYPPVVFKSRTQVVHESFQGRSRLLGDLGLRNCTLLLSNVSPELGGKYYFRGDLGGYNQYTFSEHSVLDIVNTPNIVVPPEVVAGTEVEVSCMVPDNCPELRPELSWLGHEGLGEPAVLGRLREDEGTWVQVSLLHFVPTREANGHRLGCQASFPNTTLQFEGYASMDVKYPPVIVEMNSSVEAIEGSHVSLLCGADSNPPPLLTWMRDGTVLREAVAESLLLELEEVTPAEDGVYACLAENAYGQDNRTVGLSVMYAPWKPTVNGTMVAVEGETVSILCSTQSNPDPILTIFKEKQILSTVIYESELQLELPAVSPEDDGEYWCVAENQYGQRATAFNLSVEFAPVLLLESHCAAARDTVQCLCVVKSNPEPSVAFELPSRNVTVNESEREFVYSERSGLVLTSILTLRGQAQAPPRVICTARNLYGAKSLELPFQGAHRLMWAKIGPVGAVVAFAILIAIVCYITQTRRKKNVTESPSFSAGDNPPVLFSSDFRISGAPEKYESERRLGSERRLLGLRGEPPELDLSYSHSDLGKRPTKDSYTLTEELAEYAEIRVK
Briefly: Inhibition of MAG N-terminal three domains expressed in CHO cells at 20 mM.
On to `CC(=O)N[C@H]1[C@H]([C@@H](O)[C@H](O)CO)O[C@](OCc2ccccc2)(C(=O)O)C[C@@H]1O`, for which the inhibition (in general, the relative decrease from the control value, in per cent) was less than 50%.

For the next assay, the target named is T1, Myelin-associated glycoprotein (Homo sapiens). Briefly: Inhibition of MAG N-terminal three domains expressed in CHO cells relative to Gal-beta-(1-3)-GalNAc-OSE. The class given is cell-based. In outline: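 Fc-MAG_d1–3 fusion (N-terminal three MAG domains plus human IgG Fc) was expressed in CHO cells and protein A-agarose purified, then precomplexed with alkaline phosphatase-labelled anti-Fc antibody. It was added to plates with immobilized Neu5Ac plus inhibitor, incubated overnight at 4 °C, and washed. Bound protein was read as initial rate of fluorescein release from fluorescein diphosphate. IC50 was taken from at least eight concentrations.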
In the case of `CC(=O)N[C@H]1[C@H]([C@@H](O)[C@H](O)CNC(=O)c2ccc(Cl)cc2)O[C@@](OCc2ccccc2)(C(=O)O)C[C@@H]1O`, the Activity was found to be 1070.

As for `CC(=O)N[C@H]1[C@H]([C@@H](O)[C@H](O)CNC(=O)c2ccc(C(F)(F)F)cc2)O[C@@](OCc2ccccc2)(C(=O)O)C[C@@H]1O`, the Activity worked out at 207.

As for `CC(=O)N[C@H]1[C@H]([C@@H](O)[C@H](O)CNC(=O)c2cccc(Cl)c2)O[C@@](OCc2ccccc2)(C(=O)O)C[C@@H]1O`, the Activity stood at 483.

With `CC(=O)N[C@H]1[C@H]([C@@H](O)[C@H](O)CNC(=O)c2ccccc2)O[C@@](OCc2ccccc2)(C(=O)O)C[C@@H]1O`, the Activity was 690.

Take `CC(=O)N[C@H]1[C@@H]([C@H](O)[C@H](O)CNC(=O)c2ccccc2-c2ccccc2)O[C@@](OCc2ccccc2)(C(=O)O)C[C@@H]1O`: the Activity was 75.

Compound `CC(=O)N[C@H]1[C@H]([C@@H](O)[C@H](O)CNC(=O)c2ccc(Cl)cc2Cl)O[C@@](OCc2ccccc2)(C(=O)O)C[C@@H]1O` yielded an Activity of 35.

`CC(=O)N[C@H]1[C@H]([C@@H](O)[C@H](O)CN=[N+]=[N-])O[C@@](OCc2ccccc2)(C(=O)O)C[C@@H]1O` registered an Activity of 0.05.

The compound `CC(=O)N[C@H]1[C@H]([C@@H](O)[C@H](O)COCc2ccccc2)O[C@@](OCc2ccccc2)(C(=O)O)C[C@@H]1O` displayed an Activity of 2.8.

Compound `CCCCCC(=O)NC[C@@H](O)[C@H](O)[C@@H]1O[C@@](OCc2ccccc2)(C(=O)O)C[C@H](O)[C@H]1NC(C)=O` yielded an Activity of 12.

In turn, `CCCCCCCCCC(=O)NC[C@@H](O)[C@H](O)[C@@H]1O[C@@](OCc2ccccc2)(C(=O)O)C[C@H](O)[C@H]1NC(C)=O` showed an Activity of 12.

`COc1ccc(C(=O)NC[C@@H](O)[C@H](O)[C@@H]2O[C@@](OCc3ccccc3)(C(=O)O)C[C@H](O)[C@H]2NC(C)=O)cc1` gave an Activity of 290.

On to `CC(=O)N[C@H]1[C@H]([C@@H](O)[C@H](O)CO)O[C@@](OCc2ccccc2)(C(=O)O)C[C@@H]1O`, for which the Activity turned out to be 0.62.

Turning to `CC(=O)N[C@H]1[C@H]([C@@H](O)[C@H](O)CNC(=O)c2ccc(Cl)c(Cl)c2)O[C@@](OCc2ccccc2)(C(=O)O)C[C@@H]1O`, the Activity came out at 690.

For `CCCC(=O)NC[C@@H](O)[C@H](O)[C@@H]1O[C@@](OCc2ccccc2)(C(=O)O)C[C@H](O)[C@H]1NC(C)=O`, the Activity was found to be 8.6.

Turning to `CC(=O)N[C@H]1[C@H]([C@@H](O)[C@H](O)CNC(=O)c2cc(=O)[nH]c(=O)[nH]2)O[C@@](OCc2ccccc2)(C(=O)O)C[C@@H]1O`, the Activity came to 6.7.

On to `CC(=O)N[C@H]1[C@H]([C@@H](O)[C@H](O)CNC(=O)c2ccc([N+](=O)[O-])cc2)O[C@@](OCc2ccccc2)(C(=O)O)C[C@@H]1O`, for which the Activity worked out at 414.

Take `CC(=O)N[C@H]1[C@@H]([C@H](O)[C@H](O)CNC(=O)c2ccc(-c3ccccc3)cc2)O[C@@](OCc2ccccc2)(C(=O)O)C[C@@H]1O`: the Activity was 191.

On to `CC(=O)N[C@@H]1[C@@H]([C@@H](O)[C@H](O)CNC(=O)c2ccc(C)cc2)O[C@@](OCc2ccccc2)(C(=O)O)C[C@@H]1O`, for which the Activity stood at 806.
